Experimental findings from ChEMBL document CHEMBL4024762, “Discovery of N-(3-Carbamoyl-5,5,7,7-tetramethyl-5,7-dihydro-4H-thieno[2,3-c]pyran-2-yl)-lH-pyrazole-5-carboxamide (GLPG1837), a Novel Potentiator Which Can Open Class III Mutant Cystic Fibrosis Transmembrane Conductance Regulator (CFTR) Channels to a High Extent” (J Med Chem, 2018) are described below.

A value given as a limit tells only on which side of the number the result lay.

Cystic fibrosis transmembrane conductance regulator (Homo sapiens), P13569 [G551D], sequence (P13569 whole entry G551D): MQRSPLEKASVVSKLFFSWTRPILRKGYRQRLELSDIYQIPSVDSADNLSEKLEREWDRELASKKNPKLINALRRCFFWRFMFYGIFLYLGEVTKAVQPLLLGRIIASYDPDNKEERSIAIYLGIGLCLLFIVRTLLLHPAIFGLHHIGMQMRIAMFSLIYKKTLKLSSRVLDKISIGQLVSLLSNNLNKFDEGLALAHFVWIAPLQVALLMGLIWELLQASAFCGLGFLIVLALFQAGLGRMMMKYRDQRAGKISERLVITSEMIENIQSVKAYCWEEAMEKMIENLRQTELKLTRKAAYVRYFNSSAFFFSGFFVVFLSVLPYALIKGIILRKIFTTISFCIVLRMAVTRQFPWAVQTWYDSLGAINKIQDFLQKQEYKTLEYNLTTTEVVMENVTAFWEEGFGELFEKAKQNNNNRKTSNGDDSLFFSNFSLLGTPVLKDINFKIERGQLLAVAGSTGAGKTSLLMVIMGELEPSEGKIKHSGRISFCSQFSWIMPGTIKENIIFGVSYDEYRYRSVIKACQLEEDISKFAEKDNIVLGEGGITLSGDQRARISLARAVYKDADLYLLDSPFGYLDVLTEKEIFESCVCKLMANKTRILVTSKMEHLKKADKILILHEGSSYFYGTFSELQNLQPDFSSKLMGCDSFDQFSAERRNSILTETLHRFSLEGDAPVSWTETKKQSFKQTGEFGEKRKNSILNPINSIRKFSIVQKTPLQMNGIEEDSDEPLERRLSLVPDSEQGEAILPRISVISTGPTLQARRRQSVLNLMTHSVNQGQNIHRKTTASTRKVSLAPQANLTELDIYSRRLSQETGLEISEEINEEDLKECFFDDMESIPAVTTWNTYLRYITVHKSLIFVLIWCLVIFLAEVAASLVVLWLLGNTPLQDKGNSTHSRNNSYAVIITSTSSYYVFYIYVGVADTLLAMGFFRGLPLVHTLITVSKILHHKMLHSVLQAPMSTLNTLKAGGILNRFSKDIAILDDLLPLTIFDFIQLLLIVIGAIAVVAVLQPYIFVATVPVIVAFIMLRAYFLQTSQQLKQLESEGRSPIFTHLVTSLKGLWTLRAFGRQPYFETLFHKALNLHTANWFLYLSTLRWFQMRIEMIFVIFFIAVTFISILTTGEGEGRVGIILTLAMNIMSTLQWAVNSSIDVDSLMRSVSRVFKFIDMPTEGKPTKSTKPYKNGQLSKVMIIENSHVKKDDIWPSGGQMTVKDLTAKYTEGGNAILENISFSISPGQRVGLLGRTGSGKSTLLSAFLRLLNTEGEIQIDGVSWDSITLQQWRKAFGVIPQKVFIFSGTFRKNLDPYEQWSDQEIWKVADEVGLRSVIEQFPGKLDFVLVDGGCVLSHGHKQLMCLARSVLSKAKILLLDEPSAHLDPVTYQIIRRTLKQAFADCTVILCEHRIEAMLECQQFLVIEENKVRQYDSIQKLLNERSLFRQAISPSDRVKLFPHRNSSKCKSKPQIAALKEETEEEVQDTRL
Cystic fibrosis transmembrane conductance regulator (Homo sapiens, UniProt P13569, G551D), sequence (P13569 whole entry G551D): as above

The species entered for the first series is Homo sapiens. Briefly: Selectivity ratio of EC50 for CFTR G551D mutant (unknown origin) to EC50 for CFTR F508del mutant (unknown origin).
As to `CC(C)(C)CC(O)C(=O)Nc1sc2c(c1C(N)=O)CC(C)(C)OC2(C)C` (stereo not drawn), the Ratio EC50 was found to be 2000.

The test system of the next series is Cystic fibrosis transmembrane conductance regulator (Homo sapiens), P13569 [G551D]. Kind of series: (§1) Potentiation of CFTR G551D mutant (unknown origin) expressed in HEK293 cells incubated for 10 mins in presence of forskolin measured for 2 mins by YFP halide assay. It is filed as cell-based. Also noted: concentration or dose not given beside the values. The procedure, abridged:
(§2)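 HEK293 cells transfected with the mutant CFTR (G551D, G178R, S549N or R117H) and YFP (H148Q/I152L/F47L), seeded directly after transfection, then 24 h at 37°C. Treated 10 min at room temperature with 10 µM forskolin plus potentiator. Fluorescence read for 2 min across addition of NaI buffer (375 mM NaI). Activity = 1-(F/F0).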
Take `CC1Cc2c(sc(NC(=O)c3ccccc3O)c2C(N)=O)C(C)O1` (stereo not drawn): the Activity amounted to 36%.
On the same count and under the same terms, next, `CC1(C)Cc2c(sc(NC(=O)c3cc(C(F)(F)F)n[nH]3)c2C(N)=O)C(C)(C)O1`: 49%; `Cc1cc(C(=O)Nc2sc3c(c2C(N)=O)CC(C)(C)OC3(C)C)[nH]n1`: 73%; `Cc1cn[nH]c1C(=O)Nc1sc2c(c1C(N)=O)CC(C)(C)OC2(C)C`: 83%.
On the same count and under the same terms, next, `CC1(C)Cc2c(sc(NC(=O)c3[nH]ncc3Cl)c2C(N)=O)C(C)(C)O1`: 77%; `NC(=O)c1c(NC(=O)c2ccccc2Cl)sc2c1CCCC2`: 18%.
On the same count and under the same terms, next, `CC1(C)Cc2c(sc(NC(=O)c3ccccc3O)c2C(N)=O)C(C)(C)O1`: 52%; `CC1(C)Cc2c(sc(NC(=O)[C@H](O)C(C)(C)C)c2C(N)=O)C(C)(C)O1`: 31%.
Take `CC1(C)Cc2c(sc(NC(=O)C3(CO)CC3)c2C(N)=O)C(C)(C)O1`: the Activity came to 57%.
Same read-out and setting: next, `CC(C)(C)c1cc(C(C)(C)C)c(NC(=O)c2c[nH]c3ccccc3c2=O)cc1O` [IVACAFTOR]: 50%; `CC(C)(C)CC(O)C(=O)Nc1sc2c(c1C(N)=O)CC(C)(C)OC2(C)C` (stereo not drawn): 58%.
Regarding `CC1(C)Cc2c(sc(NC(=O)[C@@H](O)C(C)(C)C)c2C(N)=O)C(C)(C)O1`, the Activity came out at 50%.
The same measure, in the same setting: to `CC1(C)Cc2c(sc(NC(=O)c3ccccc3O)c2C(N)=O)CO1` belongs 51%; to `Cc1n[nH]c(C(=O)Nc2sc3c(c2C(N)=O)CC(C)(C)OC3(C)C)c1Cl`, 68%.

Another series deals with Cystic fibrosis transmembrane conductance regulator (Homo sapiens, UniProt P13569, G551D). Described as §1. The class given is cell-based. The procedure, abridged:
as §2
Consider `CC1Cc2c(sc(NC(=O)c3ccccc3O)c2C(N)=O)C(C)O1` (stereo not drawn), for which the EC50 was 236 nM.
Take `Cc1cn[nH]c1C(=O)Nc1sc2c(c1C(N)=O)CC(C)(C)OC2(C)C`: the EC50 was 123 nM.
Same read-out and setting: to `NC(=O)c1c(NC(=O)c2ccccc2Cl)sc2c1CCCC2` belongs more than 10000 nM; to `CC1(C)Cc2c(sc(NC(=O)C3(CO)CC3)c2C(N)=O)C(C)(C)O1`, 1320 nM.
On the same count and under the same terms, next, `CC(C)(C)c1cc(C(C)(C)C)c(NC(=O)c2c[nH]c3ccccc3c2=O)cc1O` [IVACAFTOR]: 1300 nM; `CC1(C)Cc2c(sc(NC(=O)c3cc(C(F)(F)F)[nH]n3)c2C(N)=O)C(C)(C)O1`: 130 nM; `CC1(C)Cc2c(sc(NC(=O)[C@@H](O)C(C)(C)C)c2C(N)=O)C(C)(C)O1`: 421 nM.
Take `CC1(C)Cc2c(sc(NC(=O)c3ccccc3O)c2C(N)=O)CO1`: the concentration giving a half-maximal response (EC50) is 490 nM.
On the same count and under the same terms, to `Cc1[nH]nc(C(=O)Nc2sc3c(c2C(N)=O)CC(C)(C)OC3(C)C)c1Cl` belongs 199 nM.

Test system in another series: not listed separately
Kind of series: Unbound intrinsic clearance in rat microsomes. The class given is ADME, Microsome. The procedure, abridged:
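Intrinsic clearance in liver microsomes or hepatocytes, corrected for non-specific binding using fraction unbound in microsomes (Fu,mic) or in hepatocyte incubations (Fu,inc).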
In the case of `NC(=O)c1c(NC(=O)c2ccccc2Cl)sc2c1CCCC2`, the CL free worked out at 1400 mL/min/kg.

In a further series the test system is Cystic fibrosis transmembrane conductance regulator (Homo sapiens), P13569 [F508del]. Briefly: (§3) Potentiation of CFTR F508del mutant (unknown origin) expressed in human CFBE41o cells incubated for 10 mins in presence of forskolin measured for 7 secs by YFP halide assay. The class given is cell-based. Also noted: concentration or dose not given beside the values. The method in brief: (§4)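 CFBE41o- cells (CF bronchial line) transduced by adenovirus with F508del CFTR and YFP (H148Q/I152L/F47L). Cells held 24 h at 27°C, then treated 10 min at room temperature with 10 µM forskolin plus potentiator. YFP fluorescence read for 7 s across addition of NaI buffer (137 mM NaI). Activity = 1-(F/F0).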
Cystic fibrosis transmembrane conductance regulator (Homo sapiens), P13569 [F508del], sequence (P13569 as listed by the source): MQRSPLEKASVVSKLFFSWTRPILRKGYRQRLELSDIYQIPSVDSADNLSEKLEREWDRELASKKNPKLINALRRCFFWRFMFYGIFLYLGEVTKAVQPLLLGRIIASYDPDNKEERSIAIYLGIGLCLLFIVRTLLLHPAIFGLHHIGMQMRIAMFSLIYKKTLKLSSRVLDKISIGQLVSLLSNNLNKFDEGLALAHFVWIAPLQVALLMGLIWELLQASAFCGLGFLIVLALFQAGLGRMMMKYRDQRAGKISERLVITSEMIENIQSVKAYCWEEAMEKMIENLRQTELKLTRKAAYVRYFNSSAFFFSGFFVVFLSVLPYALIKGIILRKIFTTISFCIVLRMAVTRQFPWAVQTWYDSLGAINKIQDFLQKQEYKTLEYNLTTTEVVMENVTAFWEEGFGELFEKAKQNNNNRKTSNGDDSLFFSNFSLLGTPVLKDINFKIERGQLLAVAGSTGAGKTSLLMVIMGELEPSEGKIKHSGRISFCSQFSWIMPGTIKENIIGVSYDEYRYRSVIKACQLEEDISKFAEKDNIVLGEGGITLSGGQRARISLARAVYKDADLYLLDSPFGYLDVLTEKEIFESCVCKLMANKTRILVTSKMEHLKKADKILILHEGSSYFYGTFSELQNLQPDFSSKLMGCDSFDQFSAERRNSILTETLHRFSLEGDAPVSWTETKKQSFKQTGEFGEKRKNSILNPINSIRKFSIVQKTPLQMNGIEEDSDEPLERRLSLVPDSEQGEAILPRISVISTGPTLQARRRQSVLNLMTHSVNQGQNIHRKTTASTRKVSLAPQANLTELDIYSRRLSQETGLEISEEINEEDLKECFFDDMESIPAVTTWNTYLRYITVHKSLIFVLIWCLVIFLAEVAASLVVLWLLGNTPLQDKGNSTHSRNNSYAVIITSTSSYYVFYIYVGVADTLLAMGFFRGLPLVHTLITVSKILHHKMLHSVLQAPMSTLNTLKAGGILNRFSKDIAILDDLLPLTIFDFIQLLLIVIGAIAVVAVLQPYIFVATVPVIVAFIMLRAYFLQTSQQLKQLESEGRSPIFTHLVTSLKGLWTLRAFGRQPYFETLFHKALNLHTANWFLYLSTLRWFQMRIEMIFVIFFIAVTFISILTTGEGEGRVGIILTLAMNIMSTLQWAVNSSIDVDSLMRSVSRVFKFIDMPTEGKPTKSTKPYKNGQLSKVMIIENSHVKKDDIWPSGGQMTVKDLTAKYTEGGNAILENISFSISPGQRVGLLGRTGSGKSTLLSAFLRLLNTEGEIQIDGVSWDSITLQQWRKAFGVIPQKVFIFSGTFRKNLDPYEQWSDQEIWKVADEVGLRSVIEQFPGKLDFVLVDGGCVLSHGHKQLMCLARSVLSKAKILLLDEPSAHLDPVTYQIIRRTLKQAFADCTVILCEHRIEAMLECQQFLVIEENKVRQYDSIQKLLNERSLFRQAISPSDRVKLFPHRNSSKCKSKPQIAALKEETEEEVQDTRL
On to `Cc1ccc(C(=O)Nc2sc3c(c2C(N)=O)CCOC3)s1`, for which the Activity was 74%.
In the case of `Cc1ccc(C(=O)Nc2sc3c(c2C(N)=O)CCNC3)s1`, the Activity came to 3%.
For the molecule `CC1Cc2c(sc(NC(=O)c3ccccc3O)c2C(N)=O)C(C)O1` (stereo not drawn), the Activity turned out to be 98%.
Still for that read-out and setting: to `CC1(C)Cc2c(sc(NC(=O)c3cc(C(F)(F)F)n[nH]3)c2C(N)=O)C(C)(C)O1` belongs 107%; to `Cc1cc(C(=O)Nc2sc3c(c2C(N)=O)CC(C)(C)OC3(C)C)[nH]n1`, 81%.
Still for that read-out and setting: next, `Cc1cn[nH]c1C(=O)Nc1sc2c(c1C(N)=O)CC(C)(C)OC2(C)C`: 96%; `CC1(C)Cc2c(sc(NC(=O)c3[nH]ncc3Cl)c2C(N)=O)C(C)(C)O1`: 96%.
For the molecule `NC(=O)c1c(NC(=O)c2ccccc2Cl)sc2c1CCCC2`, the Activity is 71%.
The same measure, in the same setting: next, `CC1(C)Cc2c(sc(NC(=O)c3ccccc3O)c2C(N)=O)C(C)(C)O1`: 111%; `CC1(C)Cc2c(sc(NC(=O)[C@H](O)C(C)(C)C)c2C(N)=O)C(C)(C)O1`: 95%; `CC1(C)Cc2c(sc(NC(=O)C3(CO)CC3)c2C(N)=O)C(C)(C)O1`: 105%.
Take `CC(C)(C)c1cc(C(C)(C)C)c(NC(=O)c2c[nH]c3ccccc3c2=O)cc1O` [IVACAFTOR]: the Activity came out at 100%.
On to `CC(C)(C)CC(O)C(=O)Nc1sc2c(c1C(N)=O)CC(C)(C)OC2(C)C` (stereo not drawn), for which the Activity is 102%.
On the same count and under the same terms, to `CC1(C)Cc2c(sc(NC(=O)[C@@H](O)C(C)(C)C)c2C(N)=O)C(C)(C)O1` belongs 95%.
The same measure, in the same setting: to `CC1(C)Cc2c(sc(NC(=O)c3ccccc3O)c2C(N)=O)CO1` belongs 93%.
Still for that read-out and setting: next, `Cc1n[nH]c(C(=O)Nc2sc3c(c2C(N)=O)CC(C)(C)OC3(C)C)c1Cl`: 92%.
`Cc1ccc(C(=O)Nc2sc3c(c2C(N)=O)CCCC3)s1`: the Activity is 72%.

The target of another series is Cystic fibrosis transmembrane conductance regulator (Homo sapiens, UniProt P13569, F508DEL). The series is described as §3. The class given is cell-based. The procedure, abridged: as §4
Cystic fibrosis transmembrane conductance regulator (Homo sapiens, UniProt P13569, F508DEL), sequence (P13569 as listed by the source): as above
Turning to `CC1(C)Cc2c(sc(NC(=O)c3cn[nH]c3)c2C(N)=O)C(C)(C)O1`, the EC50 was 125 nM.
Take `Cc1ccc(C(=O)Nc2sc3c(c2C(N)=O)CCOC3)s1`: the EC50 was determined as 778 nM.
Regarding `CC1(C)Cc2c(sc(NC(=O)c3cccnc3O)c2C(N)=O)C(C)(C)O1`, the EC50 worked out at 190 nM.
On the same count and under the same terms, to `CC1Cc2c(sc(NC(=O)c3ccccc3O)c2C(N)=O)C(C)O1` (stereo not drawn) belongs 4 nM; to `Cc1cc(C(=O)Nc2sc3c(c2C(N)=O)CC(C)(C)OC3(C)C)[nH]n1`, 13 nM.
Still for that read-out and setting: to `CC1(C)Cc2c(sc(NC(=O)Cc3ccn[nH]3)c2C(N)=O)C(C)(C)O1` belongs 136 nM; to `Cc1cn[nH]c1C(=O)Nc1sc2c(c1C(N)=O)CC(C)(C)OC2(C)C`, 2 nM; to `CC1(C)Cc2c(sc(NC(=O)c3[nH]ncc3Cl)c2C(N)=O)C(C)(C)O1`, 2 nM.
The same measure, in the same setting: to `NC(=O)c1c(NC(=O)c2ccccc2Cl)sc2c1CCCC2` belongs 326 nM; to `CC1(C)Cc2c(sc(NC(=O)C(C)(C)CO)c2C(N)=O)C(C)(C)O1`, 75 nM; to `CC1(C)Cc2c(sc(NC(=O)c3ccccc3O)c2C(N)=O)C(C)(C)O1`, 4 nM.
For `CC1(C)Cc2c(sc(NC(=O)c3nnc[nH]3)c2C(N)=O)C(C)(C)O1`, the EC50 was found to be 467 nM.
Regarding `CC1(C)Cc2c(sc(NC(=O)[C@H](O)C(C)(C)C)c2C(N)=O)C(C)(C)O1`, the EC50 came to 127 nM.
Still for that read-out and setting: next, `CC1(C)Cc2c(sc(NC(=O)C3(CO)CC3)c2C(N)=O)C(C)(C)O1`: 15 nM.
Still for that read-out and setting: to `CC1(C)Cc2c(sc(NC(=O)C3CNC(=O)C3)c2C(N)=O)C(C)(C)O1` (stereo not drawn) belongs more than 10000 nM; to `CC1(C)Cc2c(sc(NC(=O)c3ccccc3NS(C)(=O)=O)c2C(N)=O)C(C)(C)O1`, 147 nM.
On the same count and under the same terms, to `CC(C)(C)c1cc(C(C)(C)C)c(NC(=O)c2c[nH]c3ccccc3c2=O)cc1O` [IVACAFTOR] belongs 126 nM.
For `CC1(C)Cc2c(sc(NC(=O)C(C)(C)O)c2C(N)=O)C(C)(C)O1`, the EC50 was determined as 16 nM.
Turning to `CC1(C)Cc2c(sc(NC(=O)c3cc(C(F)(F)F)[nH]n3)c2C(N)=O)C(C)(C)O1`, the concentration giving a half-maximal response (EC50) worked out at 3 nM.
On the same count and under the same terms, to `CC1(C)Cc2c(sc(NC(=O)C3(O)CC3)c2C(N)=O)C(C)(C)O1` belongs 23 nM; to `CC1(C)Cc2c(sc(NC(=O)C3CCNC3=O)c2C(N)=O)C(C)(C)O1` (stereo not drawn), 101 nM; to `CC(C)(C)CC(O)C(=O)Nc1sc2c(c1C(N)=O)CC(C)(C)OC2(C)C` (stereo not drawn), 0.54 nM.
Same read-out and setting: to `CC1(C)Cc2c(sc(NC(=O)[C@@H](O)C(C)(C)C)c2C(N)=O)C(C)(C)O1` belongs 2.7 nM; to `CC1(C)Cc2c(sc(NC(=O)c3ccccc3O)c2C(N)=O)CO1`, 13 nM; to `Cc1[nH]nc(C(=O)Nc2sc3c(c2C(N)=O)CC(C)(C)OC3(C)C)c1Cl`, 11 nM.
On the same count and under the same terms, to `Cc1ccc(C(=O)Nc2sc3c(c2C(N)=O)CCCC3)s1` belongs 652 nM.

Broadly, the EC50 is the midpoint of the concentration-response curve.
